Laboratory results: ChEMBL document CHEMBL3779787, “Amorfrutin C Induces Apoptosis and Inhibits Proliferation in Colon Cancer Cells through Targeting Mitochondria” (J Nat Prod, 2016)
Active and inactive are the calls of the source. The calls are words filed in the database; no cut-off is given here.

What was measured:
[1] = system: HT-29; test: Induction of apoptosis in human HT-29 cells assessed as mitochondrial membrane depolarization at 30 uM by JC-1 dye-based fluorescence assay in presence of cyclosporinA; type: functional, cell-based
[2] = system: HT-29; test: Induction of apoptosis in human HT-29 cells at 30 uM after 24 hrs by annexin V-FLUOS/propidium iodide staining-based flow cytometry in presence of PPAR siRNA; type: functional, cell-based
Procedure, shortened: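 HT-29 transfected with PPARα/β/δ/γ siRNA pool (10 nM each) or 30 nM nonspecific siRNA, seeded 150 000 cells/well. After 48 h, 30 μM compound added for a further 24 h. Phosphatidylserine externalization by annexin V flow cytometry; means ± SEM, n = 6.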

[3] = system: HT-29; test: Antiproliferative activity against human HT-29 cells assessed as cellular DNA content after 72 hrs by CyQUANT NF fluorescence assay; type: functional, cell-based; details: HT-29, 72 h
Procedure, shortened: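 Cells seeded at 750 (HT-29), 250 (PC-3) or 900 (T84, MCF7) cells/well, treated next day with concentration series for 72 h (HT-29, PC-3) or 96 h (T84, MCF7). Relative cell number from cellular DNA content by fluorescent DNA-binding dye. Variable-slope fit; efficiency = maximal inhibition (100% − Bottom) vs untreated; IC50 relative to the compound's own maximal efficiency.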

[4] = system: HT-29; test: Increase in extracellular acidification rate in human HT-29 cells at 2 uM measured for 20 to 150 mins by time-resolved fluorescence assay; type: functional
Procedure, shortened: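 HT-29 seeded 80 000 cells/well, held overnight at 37 °C without CO2. Low-buffering medium (1 mM PBS pH 7.4, 20 mM glucose, salts) with pH-sensitive lifetime probe, unsealed wells. Time-resolved fluorescence at 37 °C for 200 min, lifetime converted to pH. Acidification rate (H+ change/min) taken over 20–150 min; means ± SEM, n = 8.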

[5] = system: HT-29; test: Induction of apoptosis in human HT-29 cells assessed as increase in phosphatidylserine externalization at 10 uM after 48 hrs by flow cytometry in presence of TNF-related apoptosis inducing ligand; type: functional, cell-based
Procedure, shortened: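 HT-29 exposed 48 h to 10 μM compound, αFAS (10 ng/mL), TRAIL (30 ng/mL) or combinations. Phosphatidylserine externalization by annexin V flow cytometry. Expected combination effects from Bliss independence; means ± SEM, n = 4.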

[6] = system: HT-29; test: Induction of apoptosis in human HT-29 cells assessed as permanent opening of mitochondrial permeability transition pore at 30 uM after 30 mins calcein/CoCl2 staining-based fluorescence assay; type: functional, cell-based
Procedure, shortened: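 Trypsinized HT-29 (10^6 cells/mL) in HBSS/Ca with 10 nM calcein and 400 μM CoCl2. Pretreated 60 min at 37 °C with 2 μM cyclosporin A or vehicle, then test compound for 30 min at 37 °C. Washed; mitochondrial calcein fluorescence by flow cytometry; means ± SEM, n = 6.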

[7] = system: HT-29; test: Induction of ROS generation in human HT-29 cells at 30 uM by CM-H2DCFDA staining-based fluorescence assay in presence of ascorbic acid; type: functional, cell-based
Procedure, shortened: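 HT-29 (15 000 cells/well) loaded with 50 μM CM-H2DCFDA in PBS for 30 min at 37 °C, washed, then 60 min in phenol red-free DMEM/F-12. 30 μM compound added alone or with NAC 1 mM, GSH 2.5 mM, D3T 25 μM, α-tocopherol 50 μM or ascorbic acid 500 μM. Fluorescence 485/530 nm read kinetically at 37 °C for 22 h; area under curve; means ± SEM, n = 7.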

[8] = system: HT-29; test: Upregulation of p21/Cip1 expression in human HT-29 cells at 10 uM after 48 hrs by immunoblotting method; type: functional, cell-based
Procedure, shortened: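 HT-29 cells exposed 48 h to 10 μM compound. Whole-cell protein lysates probed for cell-cycle modulators by immunoblotting.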

Question: Which results are given for `COc1c(CC=C(C)C)c(O)c(C(=O)O)c(CCc2ccccc2)c1CC=C(C)C`?
Answer: Activity [1]: Active; Activity [2]: Active; IC50 [3]: 8.1 µM; Activity [4]: 1.5 ×10⁻⁹ /min; Activity [5]: Active; Activity [6]: Active; Activity [7]: inactive; Activity [8]: Active
